Measured values of several laboratories.
Lines come from different studies, so protocols differ.
Target: 1-phosphatidylinositol 3-phosphate 5-kinase (PIKFYVE, Homo sapiens, UniProt Q9Y2I7)

With `COc1cnc(Nc2cccc(S(N)(=O)=O)c2)nc1N1CCN(c2ccccc2)CC1` the remaining binding was 85% (binding; competition with immobilised ligand; 1 µM).
With `CN(C)c1nccc(-c2cnc3ncccn23)n1` the remaining binding was 78% (binding; 1 µM).
`O=C(c1ccc(Nc2nccc(-c3cc4ccccc4s3)n2)cc1)N1CCC(N2CCCC2)CC1` gave a remaining binding of 0.6% (binding; competition with immobilised ligand; 1 µM).
`Nc1ncc2c(n1)-c1c([nH]c3ccc(C#CC4CC4)cc13)CCCC2` gave a remaining binding of 9.8% (binding; competition with immobilised ligand; 1 µM).
For `COc1cnc(Nc2cccc(S(N)(=O)=O)c2)nc1N1CCN(c2ccccc2)C(=O)C1`, the remaining binding was 100% (binding; competition with immobilised ligand; 1 µM).
`c1cnn2ncc(-c3ccnc(N4CCC45COC5)n3)c2c1` gave a remaining binding of 92% (binding; 1 µM).
For `CSc1cccnc1N1CCN(Cc2nc3ccccc3[nH]2)CC1`, the remaining binding was 100% (cell-free assay; competition with immobilised ligand; 1 µM).
`c1cncc(-c2cccc(Nc3nccc(NC4CCCCC4)n3)c2)c1` has a remaining binding of 29% (binding; competition with immobilised ligand; 10 µM).
With `C[C@@H]1CCN(c2nccc(-c3cnn4ncccc34)n2)C1` the remaining binding was 99% (binding; 1 µM).
`CN([C@@H]1CCc2c(CC(=O)O)c3ccccc3n2C1)S(=O)(=O)c1ccc(F)cc1` gave a remaining binding of 100% (cell-free assay; competition with immobilised ligand; 1 µM).
`N[C@@H]1CCN(c2nccc(-c3cnn4ncccc34)n2)C1` has a remaining binding of 78% (binding; 1 µM).
`O=C(c1ccc(Nc2ncc(Cl)c(-c3ccc(Cl)s3)n2)cc1)N1CCC(N2CCCC2)CC1` gave a remaining binding of 32% (binding; competition with immobilised ligand; 1 µM).
With `COc1ccc2c(c1)O[C@@H](c1ccc(OC)c(OC)c1)C[C@H]2NC(=O)C1(c2ccc3c(c2)OC(F)(F)O3)CC1` the remaining binding was 100% (cell-free assay; competition with immobilised ligand; 1 µM).
With `O=C(c1ccc(Nc2ncc(Cl)c(-c3cc4ccccc4s3)n2)cc1)N1CCC(N2CCCC2)CC1` the remaining binding was 72% (binding; competition with immobilised ligand; 1 µM).
`CO[C@H]1CC[C@H](CNc2ccc(S(=O)(=O)NC(=O)c3ccc(N4CCN(CC5=C(c6ccc(Cl)cc6)CC(C)(C)CC5)CC4)cc3Oc3cnc4[nH]ccc4c3)cc2[N+](=O)[O-])CC1` gave a remaining binding of 89% (cell-free assay; competition with immobilised ligand; 1 µM).
With `CN(C)c1nccc(-c2cnn3ncccc23)n1` the remaining binding was 100% (binding; 1 µM).
The remaining binding of `FC(F)(F)c1ccc2c(c1)nc(-c1cccnc1)n2C1CC1` is reported as 99% (cell-free assay; competition with immobilised ligand; 1 µM).
`O=C(Nc1c[nH]nc1C(=O)NC1CCNCC1)c1cc(F)cc(F)c1` has a remaining binding of 86% (binding; competition with immobilised ligand; 1 µM).
